# Experimental data gathered from unrelated publications.
# Compare with care: the assays were run in different laboratories.
# Target: LIM domain kinase 2 (LIMK2, Homo sapiens, UniProt P53671)
Compound,observed,technique,tested at,remaining binding [%]
N[C@@H]1CCN(c2nccc(-c3cnn4ncccc34)n2)C1,binding,,1 µM,100
O=C(NCCCN1CCOCC1)c1ccc(Nc2nccc(-c3cc4ccccc4s3)n2)cc1,binding,competition with immobilised ligand,1 µM,59
CNC(=O)c1ccc(Nc2ncc(C(F)(F)F)c(NCc3nccnc3N(C)S(C)(=O)=O)n2)cc1,cell-free assay,competition with immobilised ligand,0.1 µM,87
COc1ncc2cc3ccccc3nc2c1C#N,cell-free assay,competition with immobilised ligand,5 µM,91
O=C1NC(c2ccccn2)Sc2ccccc21 (stereo not shown),cell-free assay,competition with immobilised ligand,1 µM,92
O=C(c1ccc(Nc2ncc(Cl)c(-c3ccc(Cl)s3)n2)cc1)N1CCC(N2CCCC2)CC1,binding,competition with immobilised ligand,1 µM,38
C[C@H]1CCN(c2nccc(-c3cnn4ncccc34)n2)C1,binding,,1 µM,75
O=C(c1ccc(Nc2ncc(Cl)c(-c3cc4ccccc4s3)n2)cc1)N1CCC(N2CCCC2)CC1,binding,competition with immobilised ligand,1 µM,30
CN(C)c1nccc(-c2cnc3ncccn23)n1,binding,,1 µM,91
O=S(=O)(NC1CCC(c2cc(F)ccc2F)(S(=O)(=O)c2ccc(Cl)cc2)CC1)C(F)(F)F (stereo not shown),cell-free assay,competition with immobilised ligand,1 µM,87
CCN1CCN(Cc2ccc(C(=O)Nc3ccc(C)c(Oc4ccc5c(c4)CC(=O)N5)c3)cc2C(F)(F)F)CC1,binding,competition with immobilised ligand,1 µM,100
Nc1ncc2c(n1)-c1c([nH]c3ccc(C#CC4CC4)cc13)CCCC2,binding,competition with immobilised ligand,1 µM,91
COc1cnc(Nc2cccc(S(N)(=O)=O)c2)nc1N1CCN(c2ccccc2)C(=O)C1,binding,competition with immobilised ligand,1 µM,100
COc1ccnn2ncc(-c3ccnc(N(C)C)n3)c12,binding,,1 µM,82
COc1cnc(Nc2cccc(S(N)(=O)=O)c2)nc1N1CCN(c2ccccc2)CC1,binding,competition with immobilised ligand,1 µM,96
C=CC(=O)N1CCC(C(=O)NCC(=O)N2CCN(c3nc(-c4cnc(N)nc4C(F)F)nc(N4CCOCC4)n3)CC2)CC1,binding,competition with immobilised ligand,1 µM,97
O=c1nc(-c2ccccn2)sc2ccccc12,binding,competition with immobilised ligand,1 µM,100
CN(C)c1ncc(F)c(-c2cnn3ncccc23)n1,binding,,1 µM,82
CCC(=O)N[C@H]1CC[C@@H](C(=O)N(C)c2ccc(-c3nc4ccccc4o3)cc2)C1,cell-free assay,competition with immobilised ligand,1 µM,100
CN(c1nccc(-c2cnn3ncccc23)n1)C1CC1,binding,,1 µM,100
COc1cc(-c2cn(C3CCc4c(F)cccc4N(CC(F)(F)F)C3=O)nn2)ccc1-n1cnc(C)c1 (stereo not shown),cell-free assay,competition with immobilised ligand,1 µM,100
O=C(NCC1CCOCC1)c1n[nH]cc1NC(=O)c1c(F)cccc1F,binding,competition with immobilised ligand,1 µM,97
